Source: ChEMBL document CHEMBL3244241, “Synthesis of cephalotaxine esters and correlation of their structures with antitumor activity” (J Med Chem, 1977)

Assays:
P388 [1] = test: Antitumor activity against mouse P388 cells allografted in DBA/2 mouse assessed as host survival at 80 mg/kg/day, ip for 9 days compound administered through saline vehicle relative to control; type: functional; settings: route intraperitoneal
Method in brief: (§1)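 P388 lymphocytic leukemia in DBA/2 mice. Dosing was one intraperitoneal injection per day for 9 days in the vehicle stated. […] Duplicate tests were run for some doses.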

Mus musculus [2] = test: Toxicity in DBA/2 mouse allografted with mouse P388 cells assessed as change in body weight at 320 mg/kg/day, ip for 9 days compound administered through saline vehicle; type: organism-based; set-up: route intraperitoneal; settings: in vivo, 216 h
Method in brief: (§2)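 DBA/2 mice bearing P388 lymphocytic leukemia received one intraperitoneal injection per day for 9 days, given in the vehicle named for each test (water/alcohol-based, saline or saline + Tween 80). Toxicity was noted during dosing alongside survival scoring (T/C, treated versus control mean survival time).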

Mus musculus [3] = test: Toxicity in DBA/2 mouse allografted with mouse P388 cells assessed as change in body weight at 160 mg/kg/day, ip for 9 days compound administered through saline vehicle; type: organism-based; set-up: route intraperitoneal; settings: in vivo, 216 h; method in brief: as §2
Mus musculus [4] = test: Toxicity in DBA/2 mouse allografted with mouse P388 cells up to 320 mg/kg/day, ip for 9 days; type: organism-based; set-up: route intraperitoneal; settings: in vivo, 216 h; method in brief: as §2
Mus musculus [5] = test: Toxicity in DBA/2 mouse allografted with mouse P388 cells assessed as change in body weight at 80 mg/kg/day, ip for 9 days compound administered through saline vehicle; type: organism-based; set-up: route intraperitoneal; settings: in vivo, 216 h; method in brief: as §2
P388 [6] = test: Antitumor activity against mouse P388 cells allografted in DBA/2 mouse assessed as host survival at 320 mg/kg/day, ip for 9 days compound administered through saline vehicle relative to control; type: functional; settings: route intraperitoneal; method in brief: as §1
P388 [7] = test: Antitumor activity against mouse P388 cells allografted in DBA/2 mouse assessed as host survival at 160 mg/kg/day, ip for 9 days compound administered through saline vehicle relative to control; type: functional; settings: route intraperitoneal; method in brief: as §1

COC1=C[C@]23CCCN2CCc2cc4c(cc2[C@@H]3[C@@H]1OC(=O)[C@@H](OC(=O)OCC(Cl)(Cl)Cl)c1ccccc1)OCO4
T/C (P388 [1]): 138%
Activity (Mus musculus [2]): -2.3 g
Activity (Mus musculus [3]): 1.2 g
Activity (Mus musculus [4]): Toxic
Activity (Mus musculus [5]): -1 g
T/C (P388 [6]): 136%
T/C (P388 [7]): 154%
